# Experimental data taken from ChEMBL document CHEMBL3621123, “Discovery and Optimization of a Series of Pyrimidine-Based Phosphodiesterase 10A (PDE10A) Inhibitors through Fragment Screening, Structure-Based Design, and Parallel Synthesis” (J Med Chem, 2015).
# Activity calls are given as the source filed them. No cut-off for these calls is given here.
# Tests used:
# [1] = molecular target: cAMP and cAMP-inhibited cGMP 3',5'-cyclic phosphodiesterase 10A (Homo sapiens, UniProt Q9Y233); test: Inhibition of human PDE10A2 transfected in AD293 cells by IMAP FP assay; format: cell-based
# Method in brief: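 Ki values are the mean of at least two determinations, each from a 10-point dose–response curve.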
# [2] = species on record: Homo sapiens; test: Selectivity ratio of Ki for human PDE9A2 to Ki for human PDE10A2
# Method in brief: (§1)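 The ratio is PDEx Ki divided by PDE10A Ki. Each Ki is the mean of at least two determinations, each from a 10-point dose–response curve.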
# [3] = species on record: Homo sapiens; test: Selectivity ratio of Ki for human PDE11A4 to Ki for human PDE10A2; method in brief: as §1
# [4] = Plasma concentration in Wistar Hannover rat at 1 mg/kg, ip measured after 3.5 hrs; format: ADME, organism-based
# Method in brief: (§2)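 Plasma was sampled 3.5 h after a single ip dose, during the MK-801 hyperlocomotion study. Each value is the mean of two or three measurements.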
# [5] = Plasma concentration in Wistar Hannover rat at 3 mg/kg, ip measured after 3.5 hrs; format: ADME, organism-based; method in brief: as §2
# [6] = Plasma concentration in Wistar Hannover rat at 5 mg/kg, ip measured after 3.5 hrs; format: ADME, organism-based; method in brief: as §2
# [7] = test system: Rattus norvegicus; test: Suppression of MK-801-induced hyperlocomotion in Wistar Hannover rat at 1 to 5 mg/kg, ip administered 120 mins followed by MK-801 induction measured after 90 mins; format: functional, organism-based
# Method in brief: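 Rats received ip doses of 1, 3 or 5 mg/kg and were then challenged with MK-801. Psychostimulant-induced locomotor activity was the read-out.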
# [8] = species on record: Homo sapiens; test: Selectivity ratio of Ki for human PDE1A to Ki for human PDE10A2; method in brief: as §1
# [9] = Selectivity ratio of Ki for rhesus monkey PDE2A3 to Ki for human PDE10A2; method in brief: as §1
# [10] = species on record: Homo sapiens; test: Selectivity ratio of Ki for human PDE3A to Ki for human PDE10A2; method in brief: as §1
# [11] = species on record: Homo sapiens; test: Selectivity ratio of Ki for human PDE4A1A to Ki for human PDE10A2; method in brief: as §1
# [12] = species on record: Homo sapiens; test: Selectivity ratio of Ki for human PDE5A1 to Ki for human PDE10A2; method in brief: as §1
# [13] = species on record: Homo sapiens; test: Selectivity ratio of Ki for human PDE7A to Ki for human PDE10A2; method in brief: as §1
# [14] = species on record: Homo sapiens; test: Selectivity ratio of Ki for human PDE8A1 to Ki for human PDE10A2; method in brief: as §1
# cAMP and cAMP-inhibited cGMP 3',5'-cyclic phosphodiesterase 10A, sequence (Q9Y233 whole entry): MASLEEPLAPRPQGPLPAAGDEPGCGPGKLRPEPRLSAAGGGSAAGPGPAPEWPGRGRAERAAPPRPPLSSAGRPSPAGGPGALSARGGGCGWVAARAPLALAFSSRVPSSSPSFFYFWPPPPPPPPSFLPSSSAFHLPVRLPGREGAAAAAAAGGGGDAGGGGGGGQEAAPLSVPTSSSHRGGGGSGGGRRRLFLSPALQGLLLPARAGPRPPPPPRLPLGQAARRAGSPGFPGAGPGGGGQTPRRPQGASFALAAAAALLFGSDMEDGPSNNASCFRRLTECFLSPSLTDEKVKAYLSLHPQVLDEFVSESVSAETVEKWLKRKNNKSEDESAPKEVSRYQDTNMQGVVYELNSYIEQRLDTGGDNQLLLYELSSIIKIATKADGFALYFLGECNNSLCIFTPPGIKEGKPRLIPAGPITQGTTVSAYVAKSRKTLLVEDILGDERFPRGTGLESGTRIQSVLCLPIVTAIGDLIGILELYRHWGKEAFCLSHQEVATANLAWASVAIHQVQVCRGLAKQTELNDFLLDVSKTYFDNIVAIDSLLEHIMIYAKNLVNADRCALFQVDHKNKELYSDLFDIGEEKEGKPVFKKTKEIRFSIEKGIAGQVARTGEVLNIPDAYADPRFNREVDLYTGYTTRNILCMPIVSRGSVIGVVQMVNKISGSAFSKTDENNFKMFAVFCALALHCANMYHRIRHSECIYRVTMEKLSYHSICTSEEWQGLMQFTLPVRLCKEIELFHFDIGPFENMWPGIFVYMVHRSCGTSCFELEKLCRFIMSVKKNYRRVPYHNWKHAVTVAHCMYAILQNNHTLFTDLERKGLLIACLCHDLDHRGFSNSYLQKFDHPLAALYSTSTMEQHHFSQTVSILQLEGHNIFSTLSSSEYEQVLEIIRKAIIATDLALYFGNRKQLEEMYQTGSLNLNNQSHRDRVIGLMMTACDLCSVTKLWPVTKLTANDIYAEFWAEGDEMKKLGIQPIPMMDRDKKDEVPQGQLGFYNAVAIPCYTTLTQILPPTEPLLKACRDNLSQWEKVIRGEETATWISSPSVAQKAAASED
SMILES,Ki [1],further results
Cc1nc(C)c(CNc2nc(OCCC3CCCCN3)nc(Cl)c2C)s1 (centres undefined),590 nM,
Cc1nc(C)c(CNc2nc(OCCCc3ccc4ccccc4n3)nc(Cl)c2C)s1,0.0082 nM,Ratio Ki [2]: > 1000; Ratio Ki [3]: > 1000; concentration at 3.5 h [4]: 17 nM; concentration at 3.5 h [5]: 83 nM; concentration at 3.5 h [6]: 110 nM; Activity [7]: Active; Ratio Ki [8]: > 1000; Ratio Ki [9]: > 1000; Ratio Ki [10]: > 1000; Ratio Ki [11]: > 1000; Ratio Ki [12]: > 1000; Ratio Ki [13]: > 1000; Ratio Ki [14]: > 1000
Cc1nc(C)c(CNc2nc(OCCCc3ccc4cccnc4n3)nc(Cl)c2C)s1,0.11 nM,
Cc1c(Cl)nc(C2CC2)nc1N1CCNCC1,4600 nM,
Cc1c(Cl)nc(C2CC2)nc1N1CCCCC1,2100 nM,
Cc1nc(C)c(CNc2nc(OCCc3ccccn3)nc(Cl)c2C)s1,2 nM,
Cc1nc(C)c(CNc2nc(OCCCc3nc4ccccc4[nH]3)nc(Cl)c2C)s1,0.02 nM,
Cc1c(Cl)nc(C2CC2)nc1N(C)Cc1cnn(C)c1,220 nM,
Cc1c(N)nc(C2CC2)nc1Cl,2200 nM,
CCCOc1nc(Cl)c(C)c(NCc2sc(C)nc2C)n1,5.1 nM,
Cc1cc(CN(C)c2nc(C3CC3)nc(Cl)c2C)on1,540 nM,
Cc1nc2c(s1)CN(c1nc(C3CC3)nc(Cl)c1C)CC2,1300 nM,
Cc1nc(C)c(CNc2nc(OCCC3CCCCC3)nc(Cl)c2C)s1,400 nM,
Cc1nc(C)c(CNc2nc(OCCc3ccccc3)nc(Cl)c2C)s1,9 nM,
Cc1c(Cl)nc(C2CC2)nc1N1CCCC1,5300 nM,
Cc1ccc(CNc2nc(C3CC3)nc(Cl)c2C)cn1,130 nM,
Cc1nc(C)c(CNc2nc(OCCCc3nc4ccccc4s3)nc(Cl)c2C)s1,0.055 nM,
Cc1nc(C)c(CNc2nc(OCCCc3cn4ccccc4n3)nc(Cl)c2C)s1,0.047 nM,
Cc1nc(C)c(CNc2nc(OCCO)nc(Cl)c2C)s1,12 nM,
Cc1nc(C)c(CNc2nc(OCCCc3cnc4ccccc4n3)nc(Cl)c2C)s1,0.37 nM,
COc1nc(Cl)c(C)c(NCc2sc(C)nc2C)n1,8.5 nM,

# Further lines, with some results ahead:
Ki [1],SMILES,further results
200 nM,Cc1c(Cl)nc(C2CC2)nc1NCc1ccncc1,
1600 nM,Cc1ncsc1CNc1nc(C2CC2)nc(Cl)c1C,
810 nM,Cc1c(Cl)nc(C2CC2)nc1NCc1ccon1,
10 nM,COc1ncc(CNc2nc(C3CC3)nc(Cl)c2C)s1,
4.8 nM,Cc1nc(C)c(CNc2nc(C3CC3)nc(Cl)c2C)s1,Ratio Ki [2]: > 1000; Ratio Ki [3]: 25; Ratio Ki [8]: > 1000; Ratio Ki [9]: > 1000; Ratio Ki [10]: > 1000; Ratio Ki [11]: 100; Ratio Ki [12]: 100; Ratio Ki [13]: > 1000; Ratio Ki [14]: > 1000
1000 nM,Cc1c(Cl)nc(C2CC2)nc1NCc1cccnc1,
3600 nM,Cc1c(Cl)nc(C2CC2)nc1NC(C)C,
880 nM,CCCNc1nc(C2CC2)nc(Cl)c1C,Ratio Ki [2]: 25; Ratio Ki [3]: 25; Ratio Ki [8]: 25; Ratio Ki [9]: 100; Ratio Ki [10]: 25; Ratio Ki [11]: 1; Ratio Ki [12]: 1; Ratio Ki [13]: 25; Ratio Ki [14]: 25
8700 nM,Cc1c(Cl)nc(C2CC2)nc1Cl,Ratio Ki [2]: 1; Ratio Ki [3]: 1; Ratio Ki [8]: 1; Ratio Ki [9]: 1; Ratio Ki [10]: 1; Ratio Ki [11]: 1; Ratio Ki [12]: 1; Ratio Ki [13]: 1; Ratio Ki [14]: 1
180 nM,C=C(F)CNc1nc(C2CC2)nc(Cl)c1C,
38 nM,Cc1cc(CNc2nc(C3CC3)nc(Cl)c2C)on1,
2800 nM,Cc1c(Cl)nc(C2CC2)nc1NC1CCCC1,
51 nM,Cc1cc(CNc2nc(C3CC3)nc(Cl)c2C)no1,
37 nM,Cc1c(Cl)nc(C2CC2)nc1NCc1cnn(C)c1,
6800 nM,Cc1csc(CNc2nc(C3CC3)nc(Cl)c2C)n1,
1500 nM,Cc1c(Cl)nc(C2CC2)nc1NCCc1cnn(C)c1,
26 nM,Cc1ncc(CNc2nc(C3CC3)nc(Cl)c2C)s1,
1200 nM,CCNc1nc(C2CC2)nc(Cl)c1C,
1000 nM,Cc1c(Cl)nc(C2CC2)nc1NCc1cncs1,
1400 nM,Cc1c(Cl)nc(C2CC2)nc1NCc1ccccc1,
18 nM,Cc1nc(CNc2nc(C3CC3)nc(Cl)c2C)cs1,
890 nM,Cc1c(Cl)nc(C2CC2)nc1NC(C)c1ccncc1 (racemic),
680 nM,Cc1c(Cl)nc(C2CC2)nc1NCc1ccoc1,
